Assay outcomes as filed in PubChem BioAssay.
Ecoli rRNA inh: reduced GFP signal of wild-type E. coli, primary screen, bacterial rRNA inhibitor project, GFP/RFP fluorescence, OD600, single point; hit rate 1.6% among 350,000; GFP signal change (wild-type ribosome), % (concentration not given with the values); E. coli WT GFP vs humanized-ribosome RFP mutants, 24 h; stronger effect = lower value; DMSO median 0, no signal -100;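 active means significant combined selectivity score with lowered wild-type GFP, culture density cut under 30%, mutant RFP and density less affected; inactive means any of these conditions unmet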
ERAP1 inh: human ERAP1 aminopeptidase inhibitors, primary screen, biochemical, single point, plate reader. recombinant ERAP1, Leu-AMC fluorescence, 60 min. inhibition, % at 10.7 µM. hit rate 0.15% among 340,000. AID 652197, 2013;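 active means mean replicate inhibition of at least 30%, or all replicates individually reaching that 30% level; inactive means mean below 30% and not every replicate reaching it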;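 further: 0% = neutral control wells and 100% = L-leucinethiol positive control wells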
FGF22 binding: binders of human FGF22 protein, primary screen, FGF22 synaptogenesis inhibitor project, biophysical, thermal shift, single point. recombinant FGF22 thermal shift, SYPRO orange fluorescence; percent of sucrose octasulfate shift, DMSO zero. activity (Tm shift, normalised), % at 9.99 µM. hit rate 1.5% among 340,000;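 active means mean Tm shift, scaled 0 neutral to 100 positive control, at about 1.3% or above, every replicate too, limit read from the data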
Target sequence (Q9HCT0 whole entry, looked up): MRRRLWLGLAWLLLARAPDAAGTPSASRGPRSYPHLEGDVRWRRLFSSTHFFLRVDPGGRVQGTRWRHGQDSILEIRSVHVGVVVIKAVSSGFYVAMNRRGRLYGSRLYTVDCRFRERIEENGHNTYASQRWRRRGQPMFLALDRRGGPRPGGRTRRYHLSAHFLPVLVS
Cneo AK release: Cryptococcus neoformans cell lysis inducers, primary screen, AK release luminescence, single concentration; C. neoformans lysis, adenylate kinase release luminescence, 4 h; normalised: neutral wells 0, clomiphene wells 100; lysis activity, % at 15 µM; hit rate 0.2% among 360,000; AID 651654, 2012;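 active means mean lysis activity across replicates of at least 80%, whatever share of replicates individually reach that level; inactive means mean lysis activity below 80%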
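Assay system: Cryptococcus neoformans yeast cells / Dosing: single-point compound dose / Timing: 4 h at 37 °C static, read 1 h later / Measured by: luminescence of released adenylate kinase using an AK detection reagent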
HIV Env fusion: inhibitors of HIV-1 Env-driven cell-cell fusion, primary screen, HeLa-JRFL effector, CEM21 target cells, luciferase; AID 651610, 2012; hit rate 1.1% among 360,000; inhibition, % at 12.3 µM;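 active means mean replicate inhibition score of at least 50 and every replicate individually at or above 50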;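 further: 0% = plate neutral controls and 100% = maraviroc near 300 nM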
PGC1a acetyl inh: inhibitors of PGC1a acetylation signal, primary screen, cell-based, U2OS, AlphaScreen, inhibitor mode; AlphaScreen anti-acetyl-lysine; with virally co-expressed GCN5 acetyltransferase; inhibition, % at 15.6 µM; hit rate 0.17% among 350,000;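 active means every replicate shows inhibition of at least 40%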;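 further: 0% = neutral control wells and 100% = positive control wells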
* hit, by the source's call; u = inconclusive; x = not tested or not shown; [ ] = dose if it differs, or a comment. Rows were chosen to be rich in hits. Some 3.5% of all compounds tested hit in one or more screens of this group.

SMILES	Ecoli rRNA inh	ERAP1 inh	FGF22 binding	Cneo AK release	HIV Env fusion	PGC1a acetyl inh
O=C1/C(=C/c2ccccc2F)SC(=S)N1CCC(=O)N1CCCCC1CCO (stereo unspecified)	-23*	6	0	8	-5	x
CCOc1cc(NCc2ccccc2)c2ncn(C(C)C)c2c1	-56	-5	0	-2	49	-10
COCn1ccnc1C(=O)c1ccco1	4	0	0	0	11	-1
O=C(CN1CCCC1)N1c2ccccc2C=Cc2ccccc21	-1	0	43*	x	0	6
COc1ccc(Cl)cc1C(=O)NNC(=S)NC(=O)c1cc(-c2ccccc2)nc2ccccc12	x	x	x	-1	73*	-5
O=C(O)CSc1nnnn1-c1ccccc1	x	x	x	4	-31	-3
O=C(Nc1nnc(C2=COCCO2)o1)c1ccc(S(=O)(=O)N2CCOCC2)cc1	9	0	0	x	-5	x
COC(=O)CNC(c1ccccc1)c1cc(C)ccc1NC(=O)CNC(=O)OCc1ccccc1 (stereo unspecified)	x	x	x	1	73*	22
COc1ccc(C(CNC(=O)c2cccc(N(C)C)c2)N2CCCC2)cc1 (stereo unspecified)	x	x	x	0	-90	u
Cc1ccc(NC(=O)c2[nH]cnc2C(=O)NN)cc1	9	-1	0	0	-13	0
COC(=O)C1CC(O)CN1C(=O)Nc1cccc(C(F)(F)F)c1 (stereo unspecified)	0	-7	43*	-1	6	0
COC(=O)c1cn(NC(=O)c2cc(OC)cc(OC)c2)c(=O)c2ccccc12	x	x	x	1	-102	x
CO[C@H]1CN(C)C(=O)c2ccc(NC(=O)Nc3ccccc3)cc2OC[C@@H](C)NC[C@@H]1C	0	0	0	-6	x	6
CC(NC(=O)COC(=O)c1nc(Cl)ccc1Cl)c1ccccc1 (stereo unspecified)	1	1	44*	1	-1	-3
CC(C(=O)Nc1ncn[nH]1)N1C(=O)c2ccccc2C1=O (stereo unspecified)	x	x	x	1	x	-10
COc1ccc(S(=O)(=O)N(C)C[C@H]2OCCCC[C@H](C)Oc3ccc(NC(=O)Nc4cccc5ccccc45)cc3C(=O)N([C@@H](C)CO)C[C@@H]2C)cc1	2	-6	1	2	-22[16.7 µM]	0
COc1cccc(S(=O)(=O)N[C@H]2CC[C@@H](CCN)O[C@@H]2CO)c1	0	-1	0	2	68*[16.7 µM]	-1
Cc1cc(C)n2nc(SCC(=O)N3CCC(C(=O)O)CC3)nc2n1	x	4	44*	x	-20	x
COc1cccc(NC(=O)C2CCC(CNS(=O)(=O)c3cccc4cccnc34)CC2)c1 (stereo unspecified)	-26*	-1	0	1	6	-1
CC(/C=C1\SC(=S)N(NS(=O)(=O)c2ccccc2)C1=O)=C\c1ccccc1	-43*	x	0	2	0	-2
CCC(=O)N1N=C(c2c(O)n(C)c(=O)n(C)c2=O)CC1c1ccccc1 (stereo unspecified)	-46*	6	0	1	31	0
CC1C(=O)N(Cc2cn(CCC3OCCCO3)nn2)CCS(=O)(=O)N1Cc1ccc(-c2ccc(F)cc2)cc1 (stereo unspecified)	6	-3	0	0	x	x
O=C1[C@H](Cc2ccccc2)NCC=CC[C@@H](c2ccco2)N1Cc1ccccc1	3	x	0	-2	33	-7
